Measurements taken from paper PMC9290801 (Journal of Clinical Pharmacology, 2021).
Read-outs that look alike come from different tables or passages of the source.

Legend:
[1] = Blood-to-plasma ratio and plasma protein binding; type: in vitro ADME
[2] = coadministration with rifampicin vs selumetinib alone; cited from earlier work
CYP3A = CYP3A contribution to selumetinib clearance; set-up: species or system human
[3] = adults with solid tumors; cited from earlier work
P‐glycoprotein (P‐gp) = assay: P-gp transport kinetics; type: in vitro ADME
Summary of the method: (§1)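 Intestinal P-gp kinetics were estimated by the Troutman–Thakker approach, assuming one-site saturable Michaelis–Menten kinetics, with intrinsic clearance derived from Jmax and Km. The values were placed at the intestinal apical site (ADAM absorption, minimal PBPK) and at the hepatic canalicular site (full PBPK, tissue:plasma Kp 0.4).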

P-glycoprotein (P-gp) = assay: P-gp transport kinetics; type: in vitro ADME; conditions: not told
Summary of the method: as §1

[4] = single oral dose, healthy adult subjects; cited from earlier work
[5] = Madin-Darby Canine Kidney II permeability measurement; type: in vitro ADME; conditions: dog, MDCK
CYP2C19 = CYP2C19 contribution to selumetinib clearance; set-up: species or system human
[6] = PBPK model absorption/distribution input parameters; set-up: species or system human; conditions: Estimated based on observed Cmax and PK profile (Study NCT02093728)
Summary of the method: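 Minimal 4-compartment PBPK model in Simcyp v17 with first-order absorption and a single adjusting compartment (intercompartmental clearance 8 L/h, from a population PK model). Compartment volume was fitted to observed Cmax and profile from a healthy-volunteer trial: 10 × 10 virtual subjects aged 18–44 years given a single oral 25 mg dose.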

[7] = Physicochemical parameters
[8] = cited from earlier work
[9] = cited from earlier work; remark: listed apart in the source
[10] = cited from earlier work; remark: listed apart in the source

## Cn1cnc2c(F)c(Nc3ccc(Br)cc3Cl)c(C(=O)NOCCO)cc21 [selumetinib]
[1]; Report KPJ003
  B:P (blood‐to‐plasma ratio): 0.625
[1]; plasma
  fraction unbound: 0.016
[2]
  decrease in AUC: 51%
  reduction in Cmax: 26%
CYP3A; Retrograde from CLpo 19.6 L/h, fm 25%
  CYP3A CLint: 0.568 µL/min/pmol
CYP3A; assigned according to DDI study with itraconazole
  fm (fraction metabolized) by CYP3A: 25%
[3]
  maximum tolerated dose: 75 mg
P‐glycoprotein (P‐gp); estimated, one‐site Michaelis‐Menten saturable kinetics
  maximal carrier‐mediated flux (Jmax): 9.9 pmol/min
P‐glycoprotein (P‐gp); from Jmax and Km
  P‐gp intrinsic clearance: 0.62 µL/min
P-glycoprotein (P-gp)
  Km: 15.8 µM
[4]
  absolute (oral) bioavailability: 62%
[5]
  Papp: 37.7 ×10⁻⁶ cm/s
CYP2C19; Retrograde from CLpo 19.6 L/h, fm 15%
  CYP2C19 CLint: 3.335 µL/min/pmol
CYP2C19; assigned according to DDI study with fluconazole
  fm (fraction metabolized) by CYP2C19: 15%
[6]
  Vsac (volume of single adjusting compartment): 1 L/kg
[7]
  logP: 3.88
[8]; SPRINT phase 2 cohort, 25 mg/m^2
  observed exposure (AUC from time 0 to 12 hours): 2009 ng·h/mL
[8]; pediatric SPRINT phase 1, twice daily
  maximum tolerated dose: 25 mg/m^2
[8]; pediatric patients, single oral dose
  terminal elimination half‐life: ≈ 6 hours
[9]; oral dose
  fraction of absorption (Oral dose → First pass): > 71%
[9]; renal elimination
  dose eliminated as unchanged in urine: < 1 % of dose
[10]; 25 mg dose+fluconazole
  Observed geomean AUC (CV%): 1770 ng·h/mL
[10]; 25 mg dose+itraconazole
  Observed geomean AUC (CV%): 1760 ng·h/mL
[10]; 25 mg single oral dose alone, healthy volunteers
  Observed geomean AUC (CV%): 1180 ng·h/mL
